The record followed here is paper PMC3690275 (Journal of medicinal chemistry, 2013).

In data set [1] the test system is STAT1. The data set is classed as cell-based, rat. To be noted: co-treatment with IFN-γ, 30 min, immunofluorescence imaging.
Data set [2] relates to INS-1E β-cells. Nature of the data set: caspase-3/7 assay in INS-1E β-cells. Format: cell-based, rat. A digest of the protocol: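 Rat INS-1E β-cells co-treated with a cytokine mixture and the test compound over a dose range; caspase-3/7 activity read after 48 h. IC50 is fitted from triplicate dose-responses. Maximum activity is expressed as % rescue from cytokine-induced caspase-3/7 activation. For the cytokine-optimization runs, values are the mean ± standard error of three independent experiments with six replicates each.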

Data set [3] in a line: thermodynamic solubility assay. The data set is classed as physicochemical. To be noted: PBS pH 7.4, relative to compound 1.

Consider `C[C@@H]1CN([C@@H](C)CO)C(=O)c2cccc(NC(=O)Nc3cccc4cccnc34)c2O[C@H]1CN(C)S(=O)(=O)c1ccc2c(c1)OCCO2` [Compound 7i, N-(((2R,3R)-5-((S)-1-hydroxypropan-2-yl)-3-methyl-6-oxo-10-(3-(quinolin-8-yl)ureido)-3,4,5,6-tetrahydro-2H-benzo[b][1,5]oxazocin-2-yl)methyl)-N-methyl-2,3-dihydrobenzo[b][1,4]dioxine-6-sulfonamide], for which the “effect on IFN-γ-induced nuclear localization of STAT1” value (from here on “effect … of STAT1”) in data set [1] was “nearly abolished this nuclear localization of STAT1”.

Consider `C[C@@H]1CN([C@@H](C)CO)C(=O)c2cccc(NC(=O)NCc3cccc4ccccc34)c2O[C@H]1CN(C)S(=O)(=O)c1ccc2c(c1)OCCO2` [Compound 7a], for which the “effect … of STAT1” value in data set [1] is reported as “did not inhibit nuclear translocation of STAT1”. Besides, in data set [2] (INS-1E β-cells), the “activity in the caspase assay (in words)” value was “inactive”.

For `C[C@@H]1CN([C@@H](C)CO)C(=O)c2cccc(NC(=O)N(C)c3cccc4ccccc34)c2O[C@H]1CN(C)S(=O)(=O)c1ccc2c(c1)OCCO2` [Compound 7b], the “fold increase in solubility compared to 1” value in data set [3] came to 110 fold.

Regarding `C[C@@H]1CN([C@@H](C)CO)C(=O)c2cccc(NC(=O)Nc3cccc4ccccc34)c2O[C@H]1CN(C)S(=O)(=O)c1ccc2c(c1)OCCO2` [Compound 1], the “effect … of STAT1” value in data set [1] is “nearly abolished this nuclear localization of STAT1”. Moreover, the “protective effect in the caspase assay” value in data set [2] (condition A: standard concentrations of cytokines) is given as “small protective effect”. In data set [2] (condition B: IL-1β and TNF-α lowered 20- and 10-fold, IFN-γ increased 4-fold), the “rescue efficacy in the caspase assay” value was “higher rescue efficacy”. In addition, the “reduction of caspase activity” value in data set [2] (condition C (IFN-γ 500 ng/mL), INS-1E β-cells, 48 h) was 74%.

Regarding `C[C@@H]1CN([C@@H](C)CO)C(=O)c2cccc(NC(=O)Nc3cccc4ncccc34)c2O[C@H]1CN(C)S(=O)(=O)c1ccc2c(c1)OCCO2` [Compound 7f], the “fold increase in solubility compared to 1” value in data set [3] is given as 1400 fold.
